From ChEMBL document CHEMBL1165887, “Structure-activity relationships of monomeric C2-aryl pyrrolo[2,1-c][1,4]benzodiazepine (PBD) antitumor agents” (J Med Chem, 2010)

Experiments:
[1] = Growth inhibition of human NCI60 cells after 48 hrs by SRB assay; assay type: functional; details: NCI60, 48 h; for CC50: read-out: LC50 (the source's name)
[2] = test system: Calf thymus DNA; assay: Binding affinity to calf thymus DNA assessed as change in melting temperature after 4 hrs; assay type: nucleic-acid assay; details: Bos taurus
How it was run: (§1)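 Calf thymus DNA at a fixed 100 μM (DNAp, 50 μM bp) in pH 7.00 buffer of 10 mM NaH₂PO₄/Na₂HPO₄ and 1 mM Na₂EDTA, 1:5 ligand/DNAp ratio, DMSO ≤0.3% v/v. Mixture kept at 37 °C for the stated time, then melted while absorbance at 260 nm was monitored. Tm taken at the midpoint of the normalized profile; ΔTm = Tm(DNA+ligand) − Tm(DNA), corrected for DMSO; mean of at least three runs.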

[3] = test system: Calf thymus DNA; assay: Binding affinity to calf thymus DNA assessed as change in melting temperature after 18 hrs; assay type: nucleic-acid assay; details: Bos taurus; how it was run: as §1
[4] = test system: K562; assay: Cytotoxicity against human K562 cells after 96 hrs by alamar blue assay; assay type: functional, cell-based; details: K562, 96 h
How it was run: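 K562 cells kept in RPMI with 10% fetal calf serum and 2 mM glutamine, seeded at 10⁴ cells/mL. Compounds serially diluted in DMSO and added in triplicate; exposure 96 h at 37 °C, 5% CO₂. Alamar Blue (1 μM final) then added for a further 4 h; read by fluorescence emission at 580-620 nm.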

Compound | GI50 [1] | TGI [1] | CC50 [1] | ΔTm [2] | ΔTm [3] | IC50 [4]
COc1cccc(C2=CN3C(=O)c4cc(OC)c(OC)cc4N=C[C@@H]3C2)c1 | 11 nM | 60 nM | 4070 nM | 10.1 °C | 10.2 °C | 0.45 nM
COc1cc2c(cc1OC)C(=O)N1C=C(c3ccc(SC)cc3)C[C@H]1C=N2 | 5 nM | 20 nM | 1440 nM | 10.5 °C | 10.7 °C | 19 nM
C=Cc1ccc(C2=CN3C(=O)c4cc(OC)c(OC)cc4N=C[C@@H]3C2)cc1 | 5 nM | 10 nM | 620 nM | 9 °C | 9.2 °C | 69 nM
COc1cc2c(cc1OC)C(=O)N1C=C(c3c(C)cccc3C)C[C@H]1C=N2 | 851 nM | 3460 nM | 20900 nM | 0.5 °C | 0.5 °C | > 1000 nM
COc1cc2c(cc1OC)C(=O)N1C=C(c3cc4ccccc4s3)C[C@H]1C=N2 | 5 nM | 90 nM | 540 nM | – | – | 26.7 nM
COc1cc2c(cc1OC)C(=O)N1C=C(c3cccc(F)c3)C[C@H]1C=N2 | 3 nM | 50 nM | 16600 nM | – | – | 6.4 nM
COc1cc2c(cc1OC)C(=O)N1C=C(c3ccc(O)cc3)C[C@H]1C=N2 | 2 nM | 80 nM | 3390 nM | – | – | 10.3 nM
COc1cc2c(cc1OC)C(=O)N1C=C(c3ccc4ccccc4c3)C[C@H]1[C@H](S(=O)(=O)O)N2 | 2 nM | 20 nM | 45.4 nM | – | – | 1.8 nM
C/C=C/C1=CN2C(=O)c3cc(O[C@@H]4O[C@@H](C)[C@H](NC)[C@@](C)(O)[C@H]4O)c(C)c(O)c3N[C@H](O)[C@@H]2C1 [SIBIROMYCIN] | 33 nM | 850 nM | 16700 nM | 16 °C | 16.3 °C | 1.4 nM
COc1cc2c(cc1OC)C(=O)N1C=C(c3c(OC)cccc3OC)C[C@H]1C=N2 | 110 nM | 1100 nM | 11700 nM | – | – | 61 nM
COc1cc2c(cc1OC)C(=O)N1C=C(c3ccc(C(=O)O)cc3)C[C@H]1C=N2 | 13200 nM | 23400 nM | 25100 nM | – | – | > 1000 nM
COc1cc2c(cc1OC)C(=O)N1C=C(c3cccc(C(=O)NCCCN(C)C)c3)C[C@H]1C=N2 | 102 nM | 850 nM | 14100 nM | – | – | 273 nM
COc1cc2c(cc1OC)C(=O)N1C=C(c3ccc4c(c3)OCO4)C[C@H]1C=N2 | 2 nM | 30 nM | 3630 nM | 10.3 °C | 10.3 °C | 0.47 nM
COc1cc2c(cc1OC)C(=O)N1C=C(c3cnn(C)c3)C[C@H]1C=N2 | 3 nM | 50 nM | 5370 nM | – | – | 12.2 nM
COc1cc2c(cc1OC)C(=O)N1C=C(c3cccc4c3oc3ccccc34)C[C@H]1C=N2 | 49 nM | 210 nM | 2820 nM | – | – | 162 nM
COc1cc2c(cc1OC)C(=O)N1C=C(c3cc4ccccc4o3)C[C@H]1C=N2 | 6 nM | 50 nM | 440 nM | – | – | 10.8 nM
COc1cc2c(cc1OC)C(=O)N1C=C(/C=C/c3ccccc3)C[C@H]1C=N2 | 4 nM | 20 nM | 1580 nM | – | – | 0.1 nM
COc1cc2c(cc1OC)C(=O)N1C=C(/C=C/c3ccc(C)cc3)C[C@H]1C=N2 | 2 nM | 50 nM | 440 nM | – | – | 41.1 nM
COc1cc2c(cc1OC)C(=O)N1C=C(c3ccc(C=O)cc3)C[C@H]1C=N2 | 9 nM | 160 nM | 15100 nM | 10.6 °C | 10.8 °C | 26.3 nM
CCOc1ccc2cc(C3=CN4C(=O)c5cc(OC)c(OC)cc5N=C[C@@H]4C3)ccc2c1 | 2 nM | 20 nM | 1950 nM | – | – | 12.6 nM
COc1cc2c(cc1OC)C(=O)N1C=C(c3ccc(Cl)cc3)C[C@H]1C=N2 | 2 nM | 70 nM | 4470 nM | 9.9 °C | 10.2 °C | 31.3 nM
COc1cc2c(cc1OC)C(=O)N1C=C(c3cccc(C#N)c3)C[C@H]1C=N2 | 4 nM | 560 nM | 16200 nM | – | – | 15.1 nM
COc1cc2c(cc1OC)C(=O)N1C=C(c3ccc4ccccc4c3)C[C@H]1C=N2 | 0.6 nM | 15 nM | 400 nM | 15.4 °C | 15.7 °C | 45.4 nM
COc1cc2c(cc1OC)C(=O)N1C=C(c3ccccc3)C[C@H]1C=N2 | 2 nM | 40 nM | 5130 nM | 10.6 °C | 10.8 °C | 2.5 nM

Compound | GI50 [1] | TGI [1] | CC50 [1] | ΔTm [2] | ΔTm [3] | IC50 [4]
C=CC1=CN2C(=O)c3cc(OC)c(OC)cc3N=C[C@@H]2C1 | 78 nM | 1230 nM | 30200 nM | – | – | 2.7 nM
COc1ccc2cc(C3=CN4C(=O)c5cc(OC)c(OC)cc5N=C[C@@H]4C3)ccc2c1 | 0.9 nM | 7 nM | 270 nM | – | – | 2.3 nM
COc1cc2c(cc1OC)C(=O)N1C=C(c3ccc(Oc4ccccc4)cc3)C[C@H]1C=N2 | 3 nM | 30 nM | 1260 nM | 11.9 °C | 12.1 °C | 51.1 nM
COc1cc2c(cc1OC)C(=O)N1C=C(c3ccc(C(C)C)cc3)C[C@H]1C=N2 | 4 nM | 60 nM | 4460 nM | 6.7 °C | 6.9 °C | 115 nM
COc1cc2c(cc1OC)C(=O)N1CCC[C@H]1C=N2 | 2140 nM | 19000 nM | 57500 nM | – | – | 488 nM
COc1ccc([C@H]2C[C@H]3C=Nc4cc(OC)c(OC)cc4C(=O)N3C2)cc1 | 9770 nM | 43600 nM | 91200 nM | – | – | > 1000 nM
COc1cc2c(cc1OC)C(=O)N1C=CC[C@H]1C=N2 | 1350 nM | 8130 nM | 60200 nM | – | – | 14.4 nM
COc1cc2c(cc1OC)C(=O)N1C=C(c3ccc4ccc5cccc6ccc3c4c56)C[C@H]1C=N2 | 398 nM | 1440 nM | 10700 nM | – | – | 86.2 nM
COc1cc2c(cc1OC)C(=O)N1C=C(c3ccc4[nH]ccc4c3)C[C@H]1C=N2 | 5 nM | 40 nM | 7080 nM | – | – | 12.6 nM
COc1cc2c(cc1OC)C(=O)N1C=C(c3cccc([N+](=O)[O-])c3)C[C@H]1C=N2 | 5 nM | 50 nM | 5620 nM | – | – | 58.1 nM
COc1cc2c(cc1OC)C(=O)N1C=C(c3ccc(OCCCN(C)C)cn3)C[C@H]1C=N2 | 4 nM | 60 nM | 4070 nM | – | – | 9.4 nM
COc1cc2c(cc1OC)C(=O)N1C=C(c3ccc(C(=O)N4CCN(C)CC4)cc3)C[C@H]1C=N2 | 15 nM | 710 nM | 13800 nM | – | – | 59.5 nM
COc1cc2c(cc1OC)C(=O)N1C=C(c3ccc([N+](=O)[O-])cc3)C[C@H]1C=N2 | 4 nM | 70 nM | 6920 nM | – | – | 13.1 nM
COc1cc2c(cc1OC)C(=O)N1C=C(c3cccc(C(=O)NCCN(C)C)c3)C[C@H]1C=N2 | 27 nM | 1860 nM | 10500 nM | – | – | 119 nM
COC(=O)c1cccc(C2=CN3C(=O)c4cc(OC)c(OC)cc4N=C[C@@H]3C2)c1 | 5 nM | 40 nM | 7580 nM | – | – | 12.4 nM
COc1cc2c(cc1OC)C(=O)N1C=C(c3cccc4c3sc3ccccc34)C[C@H]1C=N2 | 25 nM | 220 nM | 5370 nM | – | – | 163 nM
COc1cc2c(cc1OC)C(=O)N1C=C(c3cccc(C(F)(F)F)c3)C[C@H]1C=N2 | 6 nM | 30 nM | 1350 nM | – | – | 46.8 nM
COc1cc2c(cc1OC)C(=O)N1C=C(c3cccc(OC(F)(F)F)c3)C[C@H]1C=N2 | 6 nM | 180 nM | 7240 nM | – | – | 76.5 nM
COc1cc2c(cc1OC)C(=O)N1C=C(c3c(F)cccc3F)C[C@H]1C=N2 | 25 nM | 330 nM | 4360 nM | – | – | 7.1 nM
COc1cc2c(cc1OC)C(=O)N1C=C(c3ccc(Cl)c(Cl)c3)C[C@H]1C=N2 | 3 nM | 50 nM | 3020 nM | – | – | 106 nM
COc1cc2c(cc1OC)C(=O)N1C=C(c3ccc4ncccc4c3)C[C@H]1[C@H](S(=O)(=O)O)N2 | 0.2 nM | 4 nM | 1.4 nM | – | – | 1.3 nM
COc1cc2c(cc1OC)C(=O)N1C=C(c3ccccc3C(F)(F)F)C[C@H]1C=N2 | 16 nM | 160 nM | 4360 nM | – | – | 258 nM
COc1cc2c(cc1OC)C(=O)N1C=C(c3cccc(N)c3)C[C@H]1C=N2 | 4 nM | 50 nM | 5890 nM | – | – | 59.5 nM
COc1cc2c(cc1OC)C(=O)N1C=C(c3cccc(C)c3)C[C@H]1C=N2 | 5 nM | 70 nM | 7580 nM | – | – | 9.5 nM
